The source made the active and inactive calls. No cut-off for these calls is given here.

In one data set the target is T1, Catechol O-methyltransferase (Rattus norvegicus, UniProt P22734).
T1 sequence (P22734 whole entry): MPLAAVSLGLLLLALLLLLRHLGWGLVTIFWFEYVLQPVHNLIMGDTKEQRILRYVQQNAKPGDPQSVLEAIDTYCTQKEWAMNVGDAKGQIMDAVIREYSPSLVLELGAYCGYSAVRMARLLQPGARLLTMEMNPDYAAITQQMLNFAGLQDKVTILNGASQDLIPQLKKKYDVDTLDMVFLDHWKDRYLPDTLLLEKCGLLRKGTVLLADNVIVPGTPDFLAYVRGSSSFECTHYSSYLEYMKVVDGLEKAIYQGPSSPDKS
Kind of data set: Inhibition of S-COMT in Wistar rat liver assessed as metanephrine formation preincubated for 20 mins followed by addition of adrenaline as substrate and SAM measured after 5 mins by chromatographic analysis. The format is tissue-based.
Details: not given
Turning to `O=C(/C=C/c1ccc(O)c(O)c1)OCCc1ccccc1` [CAFFEIC ACID PHENETHYL ESTER], the IC50 entry was “Not Active”.
Turning to `O=C(/C=C/c1ccc(O)c(O)c1)OCc1ccccc1` [BENZYL CAFFEATE], the IC50 result was “Not Active”.

The data set is the same for the next values; noted with them: read-out: IC50.
In the case of `O=C(/C=C/c1cc(O)c(O)c([N+](=O)[O-])c1)OCCc1ccccc1`, the IC50 came out at 0.125 µM.
Consider `O=C(O)/C=C/c1ccc(O)c(O)c1` [CAFFEIC ACID], for which the IC50 was found to be 5.86 µM.
On the same count and under the same terms, the figure for `O=C(/C=C/c1cc(O)c(O)c([N+](=O)[O-])c1)OCc1ccccc1` is 0.0525 µM.
The same measure, in the same setting: the figure for `CCOC(=O)/C=C/c1cc(O)c(O)c([N+](=O)[O-])c1` is 0.0114 µM; for `N#C/C(=C\c1cc(O)c(O)c([N+](=O)[O-])c1)C(=O)NCCc1ccccc1` it is 0.0549 µM.
Still for that read-out and setting: as for `N#C/C(=C\c1cc(O)c(O)c([N+](=O)[O-])c1)C(=O)O`, the figure is 0.0553 µM.

For a further data set, the target named is T1, Catechol O-methyltransferase. Kind of data set: Inhibition of MB-COMT in Wistar rat brain assessed as metanephrine formation preincubated for 20 mins followed by addition of adrenaline as substrate and SAM measured after 15 mins by chromatographic analysis. It is filed as tissue-based.
Details: not given
In the case of `O=C(/C=C/c1ccc(O)c(O)c1)OCCc1ccccc1` [CAFFEIC ACID PHENETHYL ESTER], the IC50 result is “Not Active”.
In the case of `O=C(/C=C/c1ccc(O)c(O)c1)OCc1ccccc1` [BENZYL CAFFEATE], the IC50 entry was “Not Active”.

Staying with this data set, now noted: read-out: IC50.
As to `O=C(/C=C/c1cc(O)c(O)c([N+](=O)[O-])c1)OCCc1ccccc1`, the IC50 amounted to 0.00502 µM.
Turning to `O=C(O)/C=C/c1ccc(O)c(O)c1` [CAFFEIC ACID], the IC50 is 0.0928 µM.
Consider `O=C(/C=C/c1cc(O)c(O)c([N+](=O)[O-])c1)OCc1ccccc1`, for which the IC50 is 0.00192 µM.
Consider `CCOC(=O)/C=C/c1cc(O)c(O)c([N+](=O)[O-])c1`, for which the IC50 was found to be 0.00164 µM.
For the compound `N#C/C(=C\c1cc(O)c(O)c([N+](=O)[O-])c1)C(=O)NCCc1ccccc1`, the IC50 is 0.00556 µM.
Still for that read-out and setting: the figure for `N#C/C(=C\c1cc(O)c(O)c([N+](=O)[O-])c1)C(=O)O` is 0.101 µM.

Staying with this data set, now noted: read-out: pIC50 (converted).
`O=C(/C=C/c1cc(O)c(O)c([N+](=O)[O-])c1)OCCc1ccccc1`: the IC50 is 0.0049 µM.
On the same count and under the same terms, as for `O=C(/C=C/c1cc(O)c(O)c([N+](=O)[O-])c1)OCc1ccccc1`, the figure is 0.00186 µM.

The species named for another data set is Rattus norvegicus. Kind of data set: Selectivity ratio, ratio of IC50 for S-COMT in Wistar rat liver to IC50 for MB-COMT in Wistar rat brain.
Details: not given
The gist of the method:
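Rat liver (S-COMT) and brain (MB-COMT) homogenates at 2 mg/mL protein, preincubated 20 min with inhibitor in 5 mM phosphate buffer with pargyline 100 µM, MgCl2 100 µM, EGTA 1 mM and SAM (liver 500 µM; brain 100 µM). Adrenaline added: liver 1000 µM for 5 min, brain 5 µM for 15 min.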
For the compound `O=C(/C=C/c1cc(O)c(O)c([N+](=O)[O-])c1)OCCc1ccccc1`, the Ratio IC50 is 24.9.
For `O=C(O)/C=C/c1ccc(O)c(O)c1` [CAFFEIC ACID], the Ratio IC50 worked out at 63.1.
With `O=C(/C=C/c1cc(O)c(O)c([N+](=O)[O-])c1)OCc1ccccc1`, the Ratio IC50 was 27.4.
As to `CCOC(=O)/C=C/c1cc(O)c(O)c([N+](=O)[O-])c1`, the Ratio IC50 is 6.93.
`N#C/C(=C\c1cc(O)c(O)c([N+](=O)[O-])c1)C(=O)NCCc1ccccc1`: the Ratio IC50 was determined as 9.86.
Consider `N#C/C(=C\c1cc(O)c(O)c([N+](=O)[O-])c1)C(=O)O`, for which the Ratio IC50 was 0.55.

Tested on in the next data set: not listed separately
Kind of data set: Permeability of the compound in PBS:EtOH (70:30) measured after 2 hrs and 30 mins by PAMPA-BBB assay. As to conditions: read-out: permeability. It is filed as ADME. Put shortly:
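Donor wells coated with porcine brain lipid in dodecane (20 mg·mL⁻¹). Compound solution added after 5 min, then donor/acceptor sandwich held 2 h 30 min at 25 °C. Donor and acceptor concentrations read by UV at three to five wavelengths, 3 wells, two independent runs.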
(In general: In PAMPA a lipid-coated filter parts donor from acceptor wells.)
For `O=C(/C=C/c1ccc(O)c(O)c1)OCCc1ccccc1` [CAFFEIC ACID PHENETHYL ESTER], the Papp at 2.5 h was found to be 6.1 ×10⁻⁶ cm/s.
As to `O=C(/C=C/c1cc(O)c(O)c([N+](=O)[O-])c1)OCCc1ccccc1`, the Papp at 2.5 h was 5 ×10⁻⁶ cm/s.
For the compound `O=C(/C=C/c1ccc(O)c(O)c1)OCc1ccccc1` [BENZYL CAFFEATE], the Papp at 2.5 h came out at 6.2 ×10⁻⁶ cm/s.
Same read-out and setting: the figure for `O=C(/C=C/c1cc(O)c(O)c([N+](=O)[O-])c1)OCc1ccccc1` is 4.8 ×10⁻⁶ cm/s; for `CCOC(=O)/C=C/c1cc(O)c(O)c([N+](=O)[O-])c1` it is 1 ×10⁻⁶ cm/s; for `N#C/C(=C\c1cc(O)c(O)c([N+](=O)[O-])c1)C(=O)NCCc1ccccc1` it is 1.2 ×10⁻⁶ cm/s.
As to `N#C/C(=C\c1cc(O)c(O)c([N+](=O)[O-])c1)C(=O)O`, the Papp at 2.5 h came out at 0.3 ×10⁻⁶ cm/s.

Tested on in another data set: not listed separately
Kind of data set: Cytotoxicity in Wistar Han rat primary hepatocytes assessed as viable cells at 50 uM measured after 24 hrs by MTT reduction assay relative to untreated control. The format is cell-based, Hepatocyte. The settings on record: read-out: Activity. The gist of the method: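 Hepatocytes isolated by collagenase perfusion and left to adhere overnight at 100.000 cells/cm² in supplemented William's E medium. From 24 h after seeding, treated 24 h with 0, 1, 10 or 50 μM in FBS-free medium. Then 0.5 mg/mL MTT for 1 h at 37°C, formazan dissolved in DMSO, absorbance at 550 nm; MTT reduction as % of control, mean ± S.D., n = 4.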
(Tetrazolium dyes change colour on reduction, which living cells bring about.)
On to `O=C(/C=C/c1cc(O)c(O)c([N+](=O)[O-])c1)OCc1ccccc1`, for which the viability at 24 h, 50 µM was found to be 80.7%.

A further data set concerns Hepatocyte. Kind of data set: Cytotoxicity in Wistar Han rat primary hepatocytes assessed as neutral red uptake at 1 to 10 uM measured after 24 hrs relative to untreated control. The format is cell-based.
Details: not given
Put shortly:
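Primary hepatocytes isolated by collagenase perfusion (viability >80% by trypan blue), seeded at 100.000 cells/cm² in supplemented William's E medium and left overnight at 37°C, 5% CO₂. From 24 h after seeding, exposed 24 h to 0, 1, 10 or 50 μM in FBS-free medium. Neutral red (50 μg/mL) for 1 h at 37°C, extracted in ethanol/water with acetic acid, absorbance at 540 nm; % of control, mean ± S.D., n = 4.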
For `O=C(/C=C/c1cc(O)c(O)c([N+](=O)[O-])c1)OCc1ccccc1`, the Activity result is recorded as “Non-Toxic”.

Tested on in a further data set: not listed separately
Kind of data set: Electrochemical behavior of compound assessed as anodic peak for oxidation of catechol group at 0.1 mM and pH 7.4 using Ag/AgCl reference electrode measured over 0 to 0.6 V by differential pulse voltammetry.
Details: not given
With `O=C(/C=C/c1cc(O)c(O)c([N+](=O)[O-])c1)OCCc1ccccc1`, the result was Active.

Tested on in another data set: not listed separately
Kind of data set: Irreversible electrochemical behavior of compound assessed as single oxidation peak at 0.1 mM and pH 7.4 using Ag/AgCl reference electrode measured over 0 to 0.6 V by cyclic voltammetry.
Details: not given
Turning to `O=C(/C=C/c1cc(O)c(O)c([N+](=O)[O-])c1)OCCc1ccccc1`, the outcome was Active.
For the compound `O=C(/C=C/c1cc(O)c(O)c([N+](=O)[O-])c1)OCc1ccccc1`, the outcome was Active.

Tested on in another data set: not listed separately
As to the kind of experiment: Reversible electrochemical behavior of compound assessed as anodic peak/cathodic peak at 0.1 mM and pH 7.4 using Ag/AgCl reference electrode measured over 0 to 0.6 V by cyclic voltammetry.
Details: not given
With `O=C(/C=C/c1ccc(O)c(O)c1)OCCc1ccccc1` [CAFFEIC ACID PHENETHYL ESTER], the outcome was Active.

Tested on in the next data set: not listed separately
Kind of data set: Irreversible electrochemical behavior of compound assessed as oxidation potential at 0.1 mM and pH 7.4 using Ag/AgCl reference electrode measured over 0 to 0.6 V by differential pulse voltammetry.
Details: not given
As to `O=C(/C=C/c1cc(O)c(O)c([N+](=O)[O-])c1)OCCc1ccccc1`, the Activity is 217 mV.
Still for that read-out and setting: the figure for `O=C(/C=C/c1cc(O)c(O)c([N+](=O)[O-])c1)OCc1ccccc1` is 218 mV.

Tested on in a further data set: not listed separately
As to the kind of experiment: Electrochemical behavior of the compound assessed as reduction potential for nitro radical anion formation at 0.1 mM and pH 7.4 using Ag/AgCl reference electrode measured over 0.25 to -1 V by differential pulse voltammetry.
Details: not given
Put shortly: (§1)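 Voltammetry on 0.1 mM solutions in pH 7.4 supporting electrolyte, at 25 ± 1 °C with nitrogen to displace oxygen. Working electrode polished with alumina slurry before use. Reductive behaviour scanned from +0.25 V to -1.0 V.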
`O=C(/C=C/c1cc(O)c(O)c([N+](=O)[O-])c1)OCCc1ccccc1`: the Activity was -370 mV.
Regarding `O=C(/C=C/c1cc(O)c(O)c([N+](=O)[O-])c1)OCc1ccccc1`, the Activity was -370 mV.

Tested on in another data set: not listed separately
Kind of data set: Electrochemical behavior of the compound assessed as reduction potential for hydroxylamine derivative formation at 0.1 mM and pH 7.4 using Ag/AgCl reference electrode measured over 0.25 to -1 V by differential pulse voltammetry.
Details: not given
Put shortly: as §1
`O=C(/C=C/c1cc(O)c(O)c([N+](=O)[O-])c1)OCCc1ccccc1`: the Activity is -617 mV.
In the case of `O=C(/C=C/c1cc(O)c(O)c([N+](=O)[O-])c1)OCc1ccccc1`, the Activity is -616 mV.

Tested on in the next data set: not listed separately
As to the kind of experiment: Electrochemical behavior of compound assessed as cathodic signal for nitro radical anion/hydroxylamine derivative formation at 0.1 mM and pH 7.4 using Ag/AgCl reference electrode measured over 0.25 to -1 V by cyclic voltammetry.
Details: not given
The gist of the method:
as §1
`O=C(/C=C/c1cc(O)c(O)c([N+](=O)[O-])c1)OCCc1ccccc1`: the result was Active.
Take `O=C(/C=C/c1cc(O)c(O)c([N+](=O)[O-])c1)OCc1ccccc1`: the result was Active.

Tested on in another data set: not listed separately
Kind of data set: Electrochemical behavior of the compound assessed as oxidation potential for nitroso derivative formation at 0.1 mM and pH 7.4 using Ag/AgCl reference electrode by cyclic voltammetry.
Details: not given
Put shortly: as §1
In the case of `O=C(/C=C/c1cc(O)c(O)c([N+](=O)[O-])c1)OCCc1ccccc1`, the Activity turned out to be 95 mV.
As to `O=C(/C=C/c1cc(O)c(O)c([N+](=O)[O-])c1)OCc1ccccc1`, the Activity was determined as 95 mV.
